For one series, the system named is MCF7wt cells. Briefly: Flow cytometry of fluorescent tracers 5 or 6 in MCF7wt cells. It counts as cell-based, human. The settings on record: masking compound at 10 µM. An outline of the steps: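 Parental MCF7 cells were grown in high-glucose DMEM with 10% FBS and 1% penicillin-streptomycin at 37 °C. […] Cells were washed twice in PBS, detached 10 min at 37 °C, pelleted and resuspended in PBS. Flow cytometry used a 530 nm band pass filter, 50,000 events per analysis.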
For orientation: A flow cytometer gives signals particle by particle.

In series [1] the target is human σ1 receptors in MCF7σ1 cells (Homo sapiens, UniProt Q99720). As to the kind of experiment: Flow cytometry displacement of fluorescent tracers 5 or 6 in MCF7σ1 cells. It counts as binding. The settings on record: for effect on fluorescent signal by tracers 5 and 6 (100 nM): MCF7σ1 cells, masking compound at 10 µM; for concentration at which the cellular fluorescence signal reaches a plateau: MCF7 cell lines, 45 and 75 min incubation, flow cytometry.

A further series has as its target σ1 receptor (Cavia porcellus, UniProt Q60492). Briefly: σ1 receptor radioligand competition binding. Also on record: species or system guinea pig. The conditions noted are these: for σ1 versus σ2 receptor selectivity: ratio of σ2 and σ1 Ki. In general terms: Displacement assays read how much labelled ligand stays bound in the presence of the test substance.
Series [2] can be described thus: Fluorescence spectroscopy. It counts as physicochemical. The conditions noted are these: with respect to quinine sulfate. In outline:
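Excitation and emission spectra were recorded on the free base in EtOH (per table footnote) or in CHCl3. Fluorescence quantum yield was calculated relative to quinine sulfate.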

The target of the next series is T1, σ2 receptor (Rattus norvegicus, UniProt Q5U3Y7).
T1 sequence (Q5U3Y7 1-176): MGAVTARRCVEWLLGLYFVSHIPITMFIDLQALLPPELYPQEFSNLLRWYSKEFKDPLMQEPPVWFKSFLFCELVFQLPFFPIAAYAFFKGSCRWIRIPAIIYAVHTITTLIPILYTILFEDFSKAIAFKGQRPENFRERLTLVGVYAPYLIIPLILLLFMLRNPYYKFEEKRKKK
Briefly: σ2 receptor radioligand competition binding, [3H]-DTG with 1 µM.

Series [3] relates to ARPE19 cells. Briefly: MTT cell viability assay, paraquat toxicity in ARPE19 cells. In kind it is cell-based, human. The settings on record: 1 mM paraquat, 24 h. A general note: Formazan colour is commonly taken as a measure of viable cells.
The subject of series [4] is ARPE19 cells. As to the kind of experiment: Confocal imaging of ARPE19 cells labeled with compound 9. In kind it is cell-based, human. The conditions noted are these: PB190 100 µM pretreatment 40 min. An outline of the steps:
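ARPE19 cells were grown in DMEM with 10% FBS and 1% penicillin-streptomycin under 5% CO2. Treatment and imaging were done in HBSS. Control wells were pretreated with PB190 100 µM for 40 min. Cells then received test compound 0.5 µM for 40 min and were rinsed twice in HBSS. Laser confocal imaging used a 60X oil objective, excitation 408 nm and emission detection 525 nm.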

The structures appear in SMILES notation.

σ1 receptor, sequence (Q60492 whole entry): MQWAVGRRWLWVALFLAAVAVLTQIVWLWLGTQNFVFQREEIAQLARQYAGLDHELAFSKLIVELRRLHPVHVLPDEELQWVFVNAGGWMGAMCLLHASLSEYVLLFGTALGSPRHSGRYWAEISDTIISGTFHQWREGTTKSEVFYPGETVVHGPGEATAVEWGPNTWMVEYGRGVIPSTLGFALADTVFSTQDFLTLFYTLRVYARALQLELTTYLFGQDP
human σ1 receptors in MCF7σ1 cells, sequence (Q99720 whole entry): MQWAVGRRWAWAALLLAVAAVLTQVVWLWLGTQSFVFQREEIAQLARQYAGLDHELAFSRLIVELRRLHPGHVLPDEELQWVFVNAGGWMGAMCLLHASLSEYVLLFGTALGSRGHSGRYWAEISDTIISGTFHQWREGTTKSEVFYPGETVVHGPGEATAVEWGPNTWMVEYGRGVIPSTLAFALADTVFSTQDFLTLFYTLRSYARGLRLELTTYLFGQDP

For `CC(C)=CCN1CC[C@]2(C)c3cc(O)ccc3C[C@H]1[C@H]2C` [(+)-Pentazocine, reference compound], the “effect on fluorescent signal by tracers 5 or 6 (100 nM)” value in the series with MCF7wt cells is “no change”. The “effect on fluorescent signal by tracers 5 and 6 (100 nM)” value in series [1] is “strongly decreased”.
As for `CC1CCN(CCCCC2CCCc3cc(OCCCCCCN4C(=O)c5ccc(N(C)C)cc5C4=O)ccc32)CC1` (stereo not drawn) [Compound 5, 5-(Dimethylamino)-2-(6-((5-(4-(4-methylpiperidin-1-yl)butyl)-5,6,7,8-tetrahydronaphthalen-2-yl)oxy)hexyl)isoindoline-1,3-dione], the “σ1 versus σ2 receptor selectivity” value at σ1 receptor was 10 fold. For the same molecule, in series [2], the “QY CHCl3 (fluorescence quantum yield)” value turned out to be 0.5 and the “QY EtOH (fluorescence quantum yield)” value is 0.02. The “concentration at which the cellular fluorescence signal reaches a plateau” value in series [1] is given as 100 nM.
Consider `CC1CCN(CCCCc2cccc3cc(OCCCCCCN4C(=O)c5ccc(N(C)C)cc5C4=O)ccc23)CC1` [Compound 6, 5-(Dimethylamino)-2-{6-[(5-(4-(4-methylpiperidin-1-yl)butyl)naphthalen-2-yl)oxy]hexyl}isoindole-1,3-dione], for which the “decrease of σ2 affinity in comparison to the lead compound” value on σ2 receptor (6 vs PB212) amounted to 2.5 fold. Moreover, the “σ1 versus σ2 receptor selectivity” value at σ1 receptor is reported as 10 fold. Besides, in series [2], the “QY CHCl3 (fluorescence quantum yield)” value was found to be 0.4 and the “QY EtOH (fluorescence quantum yield)” value was 0.02. Also, the “concentration at which the cellular fluorescence signal reaches a plateau” value in series [1] is recorded as 100 nM.
In general, Ki refers to the equilibrium dissociation constant of an inhibitor or competing ligand from its target. `CN(C)c1ccc2c(c1)C(=O)N(CCCCCCOc1cccc3c1CCCC3CCC(=O)N1CCN(C3CCCCC3)CC1)C2=O` (stereo not drawn) [Compound 9, 2-(6-((5-(3-(4-Cyclohexylpiperazin-1-yl)-3-oxopropyl)-5,6,7,8-tetrahydronaphthalen-1-yl)oxy)hexyl)-5-(dimethylamino) isoindole-1,3-dione]: the Ki on σ2 receptor came to 0.0384 ± 0.0109 µM. Further, at σ2 receptor (9 vs 1), the “σ2 receptor affinity higher than that of the lead compound” value is 5 fold. In addition, the “cytoprotection against paraquat-mediated toxicity (MTT viability)” value in the series with ARPE19 cells [3] was “protects against such toxicity”. At σ1 receptor, the affinity corresponds to a Ki of 0.0131 ± 0.00502 µM and the “σ1 versus σ2 receptor selectivity” value is 3 fold. In series [2], the “QY CHCl3 (fluorescence quantum yield)” value is 0.4 and the “QY EtOH (fluorescence quantum yield)” value came to 0.02.
Regarding `COc1cc2c(cc1OC)CN(CCCN1CCc3c(OC)cccc3C1=O)CC2` [Compound 10, 2-(3-(6,7-dimethoxy-3,4-dihydroisoquinolin-2(1H)-yl)propyl)-5-methoxy-3,4-dihydroisoquinolin-1(2H)-one, reference compound], the “effect on fluorescent signal by tracers 5 or 6 (100 nM)” value in the series with MCF7wt cells is “no change”. The “effect on fluorescent signal by tracers 5 and 6 (100 nM)” value in series [1] is “only slightly decreased”.
As to `COc1ccc2c(c1)CCCC2CCCCN1CCC(C)CC1` (stereo not drawn) [PB190, 4-methyl-1-[4-(6-methoxy-1,2,3,4-tetrahydronaphthalen-1-yl)butyl]piperidine], in the series on ARPE19 cells [4], the “effect on labeling by compound 9 when cells prelabeled” value is “Lower intensity of labeling”.
